According to ChEMBL document CHEMBL1926667, “The synthesis of 2-nitroaryl-1,2,3,4-tetrahydroisoquinolines, nitro-substituted 5,6-dihydrobenzimidazo[2,1-a]isoquinoline N-oxides and related heterocycles as potential bioreducible substrates for the enzymes NAD(P)H: quinone oxidoreductase 1 and E. coli nitroreductase” (Bioorg Med Chem Lett, 2011):

How the values were obtained:
Escherichia coli [1] = test: Activation of Escherichia coli nitroreductase assessed as specific activity per mg of protein at 100 uM by measuring decrease in substrate concentration by HPLC analysis
In short: (§1)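 Reduction by human NQO1 or E. coli NR followed by the disappearance of substrate over time; specific activity is the rate of substrate reduction at 37 °C. Relative activity is the specific activity compared with CB-1954.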

[2] = biological target: NAD(P)H dehydrogenase [quinone] 1 (Homo sapiens) (UniProt P15559); test: Activation of human NQO1 assessed as decrease in substrate concentration at 100 uM by HPLC analysis relative to CB-1954; in short: as §1
Escherichia coli [3] = test: Activation of Escherichia coli nitroreductase assessed as decrease in substrate concentration at 100 uM by HPLC analysis relative to CB-1954; in short: as §1
[4] = biological target: NAD(P)H dehydrogenase [quinone] 1 (Homo sapiens) (UniProt P15559); test: Activation of human NQO1 assessed as specific activity per mg of protein at 100 uM by measuring decrease in substrate concentration by HPLC analysis; in short: as §1
[5] = Solubility of the compound in 10 mM phosphate buffer with 10% DMSO at pH 7; type: physicochemical
Escherichia coli [6] = test: Activation of Escherichia coli nitroreductase assessed as decrease in NADH concentration at 100 uM relative to CB-1954
In short: (§2)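 Human NQO1 or E. coli NR reduction followed by the fall in NADH concentration over time; specific activity is the rate of reduction per enzyme at 37 °C. Relative values are the specific activity compared with CB-1954.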

Escherichia coli [7] = test: Activation of Escherichia coli nitroreductase assessed as specific activity per mg of protein at 100 uM by measuring decrease in NADH concentration; in short: as §2
Escherichia coli [8] = test: Activation of Escherichia coli nitroreductase assessed as specific activity per mg of protein at 50 uM by measuring decrease in substrate concentration by HPLC analysis relative to CB-1954
In short: (§3)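 Used for poorly soluble substrates: 50 µM compound in buffer (10 mM phosphate, pH 7) with 10% DMSO, incubated with human NQO1 or E. coli NR at 37 °C. Substrate disappearance was monitored over time. Rates assume a 50 µM starting concentration and no DMSO effect on the enzyme. Relative activity is compared with CB-1954.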

[9] = biological target: NAD(P)H dehydrogenase [quinone] 1 (Homo sapiens) (UniProt P15559); test: Activation of human NQO1 assessed as specific activity per mg of protein at 50 uM by measuring decrease in substrate concentration by HPLC analysis; in short: as §3
[10] = Solubility of the compound at 100 uM in sodium phosphate buffer with 10% DMSO and 500 uM NADH at pH 7; type: physicochemical; details: pH 7, 100 µM
Escherichia coli [11] = test: Activation of Escherichia coli nitroreductase assessed as specific activity per mg of protein at 50 uM by measuring decrease in substrate concentration by HPLC analysis; in short: as §3
[12] = biological target: NAD(P)H dehydrogenase [quinone] 1 (Homo sapiens) (UniProt P15559); test: Activation of human NQO1 assessed as specific activity per mg of protein at 50 uM by measuring decrease in substrate concentration by HPLC analysis relative to CB-1954; in short: as §3

Sequence of NAD(P)H dehydrogenase [quinone] 1 (Homo sapiens) (P15559 whole entry): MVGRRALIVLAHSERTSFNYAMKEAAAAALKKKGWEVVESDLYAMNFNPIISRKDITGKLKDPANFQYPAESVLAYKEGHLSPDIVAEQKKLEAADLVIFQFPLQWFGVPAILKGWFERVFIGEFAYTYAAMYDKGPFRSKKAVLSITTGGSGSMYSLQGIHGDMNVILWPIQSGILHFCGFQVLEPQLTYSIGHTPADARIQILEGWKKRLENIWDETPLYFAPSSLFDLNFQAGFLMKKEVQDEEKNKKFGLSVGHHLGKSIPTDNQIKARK

SMILES	Activity (Escherichia coli [1])	fold change (FC) [2]	fold change (FC) (Escherichia coli [3])	Activity [4]	further results
O=[N+]([O-])c1ccc2c(c1)[n+]([O-])c1n2CCc2ccccc2-1	0.5 µmol/min	2.6	0.3	0.016 µmol/min	–
O=[N+]([O-])c1cc(C(F)(F)F)c2c(c1)[n+]([O-])c1n2CCc2c-1cccc2[N+](=O)[O-]	< 0.001 µmol/min	< 0.16	< 0.001	< 0.001 µmol/min	–
NC(=O)c1cc([N+](=O)[O-])c(N2CCc3ccccc3C2)c([N+](=O)[O-])c1	< 0.001 µmol/min	< 0.16	< 0.001	< 0.001 µmol/min	–
O=[N+]([O-])c1cc([N+](=O)[O-])c(N2CCc3c(cccc3[N+](=O)[O-])C2)c(C(F)(F)F)c1	–	–	–	–	solubility [5]: Insoluble
O=C(O)c1cc([N+](=O)[O-])c(N2CCc3ccccc3C2)c([N+](=O)[O-])c1	0.02 µmol/min	< 0.16	0.01	< 0.001 µmol/min	–
NC(=O)c1cc(N2CC2)c([N+](=O)[O-])cc1[N+](=O)[O-]	1.86 µmol/min	–	–	–	Activity (10'-3umol/min) [4]: 6.2
O=[N+]([O-])c1ccc2c(c1)-c1n(c3ccc([N+](=O)[O-])cc3[n+]1[O-])CC2	–	< 0.16	–	< 0.001 µmol/min	fold change (FC) (Escherichia coli [6]): 0.6; Activity (Escherichia coli [7]): 1.3 µmol/min
NC(=O)c1cc2c(cc1[N+](=O)[O-])[n+]([O-])c1n2CCc2c-1cccc2[N+](=O)[O-]	< 0.001 µmol/min	< 0.16	< 0.001	< 0.001 µmol/min	–
O=[N+]([O-])c1cc([N+](=O)[O-])c(N2CCc3ccccc3C2)c(C(F)(F)F)c1	41.5 µmol/min	17.7	22.3	0.11 µmol/min	–
O=C(O)c1cc([N+](=O)[O-])cc([N+](=O)[O-])c1N1CCc2ccccc2C1	4.22 µmol/min	1.8	2.3	0.011 µmol/min	–
O=[N+]([O-])c1ccc(N2CCc3ccccc3C2)c([N+](=O)[O-])c1	0.44 µmol/min	< 0.16	0.2	< 0.001 µmol/min	–
O=[N+]([O-])c1cnc(N2CCc3ccccc3C2)c([N+](=O)[O-])c1	1.49 µmol/min	2.1	0.8	0.013 µmol/min	–
NC(=O)c1cc2c(cc1[N+](=O)[O-])[n+]([O-])c1n2CCc2ccccc2-1	< 0.001 µmol/min	< 0.16	< 0.001	< 0.001 µmol/min	–
O=[N+]([O-])c1cnc2c(c1)[n+]([O-])c1n2CCc2ccccc2-1	54 µmol/min	27.4	29	0.17 µmol/min	–
NC(=O)c1cc([N+](=O)[O-])cc2c1n1c([n+]2[O-])-c2ccccc2CC1	–	< 0.16	–	< 0.001 µmol/min	fold change (FC) (Escherichia coli [6]): 0.9; Activity (Escherichia coli [7]): 1.62 µmol/min
O=[N+]([O-])c1ccc2c(c1)CN(c1c([N+](=O)[O-])cc([N+](=O)[O-])cc1C(F)(F)F)CC2	–	–	–	–	fold change (FC) (Escherichia coli [8]): 1.3; Activity [9]: 0.076 µmol/min; solubility [10]: Insoluble; Activity (Escherichia coli [11]): 2.39 µmol/min; fold change (FC) [12]: 12.3
NC(=O)c1cc(N2CCc3ccccc3C2)c([N+](=O)[O-])cc1[N+](=O)[O-]	4.4 µmol/min	6.8	2.4	0.042 µmol/min	–
O=[N+]([O-])c1ccc2c(c1)[n+]([O-])c1n2CCc2c-1cccc2[N+](=O)[O-]	–	< 0.16	–	< 0.001 µmol/min	fold change (FC) (Escherichia coli [6]): 0.8; Activity (Escherichia coli [7]): 1.51 µmol/min
NC(=O)c1cc([N+](=O)[O-])cc([N+](=O)[O-])c1N1CCc2ccccc2C1	–	8.6	–	0.053 µmol/min	fold change (FC) (Escherichia coli [6]): 1.5; Activity (Escherichia coli [7]): 2.82 µmol/min
